How the values were obtained:
[1] = Cytotoxicity against MDCK cells assessed as growth inhibition by CPE assay; format: cell-based, Canis lupus familiaris; details: dog, read-out: TC50 (the source's name)
Procedure, shortened: (§1)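 Vero or MDCK cells (2.5 × 10^4/well) were seeded and incubated overnight. Medium was then replaced with compounds at various concentrations in triplicate. After a 2-day incubation, cytotoxicity was scored by CPE. TC50 is the concentration inhibiting 50% of cell growth versus controls (Reed and Muench). Values are means of three independent determinations.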

Coxsackievirus B3 = experiment: Antiviral activity against Coxsackievirus B3 infected in African green monkey Vero cells assessed as inhibition of virus-induced cytopathic effect; format: functional, organism-based; details: Enterovirus B
Procedure, shortened: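 Vero cells (2.5 × 10^4/well) were plated for 24 h, infected 2 h with 100 TCID50 Coxsackievirus B3 (Nancy), then given compounds at various concentrations until control CPE reached 4+. Run in triplicate, at least three times. IC50 is the concentration inhibiting 50% of CPE (Reed and Muench). SI = TC50/IC50.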

[2] = Selectivity index, ratio of TC50 for MDCK cells to IC50 for Influenza A virus (A/FM/1/47(H1N1))-induced cytopathic effect in MDCK cells; format: toxicity, cell-based; details: dog, read-out: Selectivity Index
Procedure, shortened: (§2)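 MDCK cells (2.5 × 10^4 cells/well). TC50: cells incubated overnight, compounds applied in triplicate for 2 days, CPE read, 50% growth inhibition versus controls by Reed and Muench. IC50: PBS-washed cells infected 2 h with 100 TCID50 influenza A/FM/1/47 (H1N1), compounds added until control CPE 4+, 50% CPE inhibition by Reed and Muench. SI = TC50/IC50.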

[3] = Cytotoxicity against African green monkey Vero cells assessed as growth inhibition by CPE assay; format: cell-based; details: chlorocebus sabaeus, read-out: TC50 (the source's name); procedure, shortened: as §1
[4] = Antiinflammatory activity in C57BL6/J mouse BV2 cells assessed as inhibition of LPS-induced nitric oxide production after 24 hrs by Griess assay; format: functional, cell-based; details: BV-2, 24 h
Procedure, shortened: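 Mouse (C57BL6/J) macrophages grown 24 h at 37 °C in RPMI1640, then given 1 μg/mL LPS plus test compounds for a further 24 h at 37 °C. Blank, LPS-only and dexamethasone (10−6 M) wells served as controls. Nitrite in supernatant was read with Griess reagent at 570 nm against a sodium nitrite standard.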

[5] = Selectivity index, ratio of TC50 for African green monkey Vero cells to IC50 for Coxsackievirus B3-induced cytopathic effect in African green monkey Vero cells; format: toxicity, cell-based; details: read-out: Selectivity Index
Procedure, shortened: as §2, with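 “Vero” for “MDCK”, “IC50:” for “IC50: PBS-washed”, “CVB3 (Nancy),” for “influenza A/FM/1/47 (H1N1),”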

Mus musculus [6] = experiment: Antiinflammatory activity in ICR mouse assessed as inhibition of croton oil-induced ear edema at 50 mg/ml administered 1 hr prior to croton oil challenge measured after 4 hrs relative to control; format: functional
Procedure, shortened: (§3)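 Male ICR mice (18−20 g, n = 10 per group) received 0.4 mg croton oil in […] acetone on the left ear. Treatment was applied 1 h before the croton oil, and the animals were killed 4 h after it. Edema was taken as the weight difference between 8 mm punches of the treated and untreated ears, expressed as % reduction versus control mice.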

[7] = Antiviral activity against Influenza A virus (A/FM/1/47(H1N1)) infected in MDCK cells assessed as inhibition of virus-induced cytopathic effect; format: functional, cell-based, Influenza A virus (A/Fort Monmouth/1/1947(H1N1))
Procedure, shortened: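 MDCK cells (2.5 × 10^4 cells/well) plated 24 h, PBS-washed, infected 2 h with 100 TCID50 influenza A/FM/1/47 (H1N1); compounds at various concentrations added, incubation until control CPE reached 4+. Triplicate, at least three separate runs; IC50 = minimal concentration inhibiting 50% CPE, Reed and Muench method.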

Mus musculus [8] = experiment: Antiinflammatory activity in ICR mouse assessed as inhibition of croton oil-induced ear edema at 1 mg/ml administered 1 hr prior to croton oil challenge measured after 4 hrs relative to control; format: functional; procedure, shortened: as §3

| Compound | CC50 [1] [µM] | IC50 (Coxsackievirus B3) [µM] | selectivity ratio [2] | CC50 [3] [µM] | IC50 [4] [µM] | selectivity ratio [5] | inhibition (INH) (Mus musculus [6]) [%] | IC50 [7] [µM] | inhibition (INH) (Mus musculus [8]) [%] |
| --- | --- | --- | --- | --- | --- | --- | --- | --- | --- |
| C=C1C(=O)O[C@@H]2C=C(CCC(C)=O)[C@@H](C)CC[C@@H]12 | 19.3 | 6.4 | 2.2 | 19.2 | 8.5 | 3 | <20 | 8.6 |  |
| C=C1C(=O)O[C@H]2C[C@H](C)C(CCC(C)=O)=CC[C@H]12 |  | > 35 |  |  | 5.6 |  | 46.9 | > 35 |  |
| C=C1[C@H]2C[C@H]2[C@]2(C)CC(=O)C3=C(C)C(=O)O[C@@H]3[C@@H]12 |  | > 35 |  |  | > 10 |  |  | > 35 |  |
| C=C1[C@@H]2C[C@@H]2[C@@]2(C)C=C3OC(=O)C(C)=C3[C@@H](O)[C@H]12 |  | > 35 |  |  | > 10 |  |  | > 35 |  |
| COC(=O)CC1=CC[C@H]2[C@H](C[C@@H]1C)OC(=O)[C@H]2C |  | > 35 |  |  | > 10 |  |  | > 35 |  |
| C[C@H]1C[C@@H]2OC(=O)[C@H](C)[C@H]2C=CC1=O |  | > 35 |  |  | > 10 |  |  | > 35 |  |
| C[C@@H]1C(=O)O[C@H]2C[C@H](C)C(C(=O)O)=CC[C@@H]21 |  | > 35 |  |  | > 10 |  |  | > 35 |  |
| C[C@H]1C[C@@H]2OC(=O)[C@H](C)[C@H]2CC=C1C(=O)O |  | > 35 |  |  | > 10 |  |  | > 35 |  |
| C[C@H]1C[C@@H]2OC(=O)[C@H](C)[C@H]2CC=C1C=O |  | > 35 |  |  | > 10 |  |  | > 35 |  |
| C=C1C(=O)O[C@H]2C[C@H](C)C(C=O)=CC[C@H]12 | 48.1 | 19.2 | 7.5 | 69.3 | 3 | 3.6 | <20 | 6.4 |  |
| COc1cc([C@H]2Oc3c(OC)cc(C(=O)[C@@H](O)CO)cc3[C@@H]2CO)ccc1O |  | > 35 |  |  | > 10 |  |  | > 35 |  |
| COc1cc([C@@H]2Oc3c(OC)cc(C(=O)[C@H](O)CO)cc3[C@H]2CO)ccc1O |  | > 35 |  |  | > 10 |  |  | > 35 |  |
| CC(O)CCC1=CC[C@H]2[C@@H](C[C@@H]1C)OC(=O)[C@@H]2C (stereo not given in full) |  | > 35 |  |  | 5.7 |  |  | > 35 |  |
| CC(=O)/C=C/C1=CC[C@H]2[C@H](C[C@@H]1C)OC(=O)[C@@H]2C |  | > 35 |  |  | 3.7 |  | <20 | > 35 |  |
| CC(=O)CCC1=CC[C@H]2[C@H](C[C@@H]1C)OC(=O)[C@@H]2C |  | 6.4 |  | 77.6 | > 10 | 12.1 | <20 | > 35 |  |
| CC(=O)/C=C/C1=CC[C@H]2[C@H](C[C@@H]1C)OC(=O)[C@H]2C |  | > 35 |  |  | > 10 |  |  | > 35 |  |
| CC1=C2C[C@H]3[C@@]4(CO4)[C@H](O)C=C[C@]3(C)C[C@@H]2OC1=O | 100 | 19.2 | 3 | 69.3 | > 10 | 3.6 |  | 33.3 |  |
| CC(=C/C(=O)O)/C=C/[C@]1(O)[C@@]2(C)CO[C@]1(C)C[C@@H](O)C2 |  | > 35 |  |  | > 10 |  |  | > 35 |  |
| CC(=C/C(=O)O)/C=C/[C@]1(O)[C@@]2(C)CO[C@]1(C)CC(=O)C2 |  | > 35 |  |  | > 10 |  |  | > 35 |  |
| COc1cc(C(O)C(CO)Oc2ccc(C(=O)O)cc2OC)ccc1O (stereo not given) | 100 | > 35 | 11.9 |  | > 10 |  |  | 8.4 |  |
| CCOC(=O)c1ccc(O)c(O)c1 |  | 11.3 |  | 23.1 | > 10 | 2.1 |  | > 35 |  |
| C[C@@H]1C[C@H]2[C@@H]3CCC4=CC(=O)C=C[C@]4(C)[C@@]3(F)[C@@H](O)C[C@]2(C)[C@@]1(O)C(=O)CO [DEXAMETHASONE] |  |  |  |  | 0.025 |  |  |  | 70.5 |
| CCOC(=O)/C=C/c1ccc(O)c(O)c1 [ETHYL CAFFEATE] | 19.3 | > 35 | 5.2 |  | 2.5 |  |  | 3.7 |  |
| C=C1CC=C[C@]2(C)C[C@]3(O)OC(=O)C(C)C3=C[C@@H]12 (stereo not given in full) [HYDROXYLINDESTENOLIDE] |  | > 35 |  |  | 3.9 |  | 37.7 | > 35 |  |
| CCOC(=O)C1=C[C@@H](OC(CC)CC)[C@H](NC(C)=O)[C@@H](N)C1 [OSELTAMIVIR] | 3120 |  | 1140 |  |  |  |  | 2.7 |  |
| Cc1cc(CCCOc2c(C)cc(-c3noc(C(F)(F)F)n3)cc2C)on1 [PLECONARIL] |  | 0.0025 |  | 40.5 |  | 16200 |  |  |  |
| NC(=O)c1ncn([C@@H]2O[C@H](CO)[C@@H](O)[C@H]2O)n1 [RIBAVIRIN] |  | 1200 |  |  |  | 6.8 |  |  |  |

From ChEMBL document CHEMBL3593156, “Bioactive Sesquiterpenes and Lignans from the Fruits of Xanthium sibiricum” (J Nat Prod, 2015)
